Experimental data collected from several papers.
Protocols differ between the studies behind these lines.
Target: Serine/threonine-protein kinase RIO1 (RIOK1, Homo sapiens, UniProt Q9BRS2)
Sequence (Q9BRS2 1-568, as in one of the studies): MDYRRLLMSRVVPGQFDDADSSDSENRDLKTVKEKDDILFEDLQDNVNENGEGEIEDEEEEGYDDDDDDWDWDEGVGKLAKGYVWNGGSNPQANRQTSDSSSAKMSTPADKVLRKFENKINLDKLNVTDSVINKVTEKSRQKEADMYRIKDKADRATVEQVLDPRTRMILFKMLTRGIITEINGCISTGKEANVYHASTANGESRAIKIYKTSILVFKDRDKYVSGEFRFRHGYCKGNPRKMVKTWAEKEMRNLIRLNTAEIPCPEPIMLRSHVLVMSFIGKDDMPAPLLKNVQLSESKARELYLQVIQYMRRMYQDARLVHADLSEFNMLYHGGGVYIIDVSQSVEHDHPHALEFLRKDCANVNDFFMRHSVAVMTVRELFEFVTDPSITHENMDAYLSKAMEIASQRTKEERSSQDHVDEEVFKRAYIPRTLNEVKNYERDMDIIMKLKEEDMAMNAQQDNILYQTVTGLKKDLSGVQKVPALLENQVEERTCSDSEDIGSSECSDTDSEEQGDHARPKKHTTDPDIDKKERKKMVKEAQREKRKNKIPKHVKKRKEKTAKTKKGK

SMILES | test | conditions | remaining binding [%]
c1cncc(-c2cccc(Nc3nccc(NC4CCCCC4)n3)c2)c1 | binding, competition with immobilised ligand | 10 µM | 26
O=C(NCCCN1CCOCC1)c1ccc(Nc2ncc(Cl)c(-c3ccc(Cl)s3)n2)cc1 | binding, competition with immobilised ligand | 1 µM | 0.05
COc1ncc2cc3ccccc3nc2c1C#N | cell-free assay, competition with immobilised ligand | 5 µM | 93
O=C(c1ccc(Nc2nccc(-c3cc4ccccc4s3)n2)cc1)N1CCC(N2CCCC2)CC1 | binding, competition with immobilised ligand | 1 µM | 0.1
Cn1cc(Cl)c2c(Oc3c(F)cc(Nc4cc(Cl)nc(N)n4)cc3F)ccnc21 | cell-free assay, competition with immobilised ligand | 0.1 µM | 100
C[C@@H](c1ccc(-n2cnc3c(N)ncnc32)cc1)N1CCc2nn(C)c(Cc3ccccc3)c2C1=O | binding, competition with immobilised ligand | 0.1 µM | 69
Cc1cnn2ncc(-c3ccnc(N(C)C)n3)c2c1 | binding | 1 µM | 98
Cc1nc(Cc2cccc(C(F)(F)F)c2)sc1-c1ccc(C(N)=O)nc1 | cell-free assay, competition with immobilised ligand | 1 µM | 94
FC(F)(F)Oc1cccc(-c2cnc3ccc(-c4ccncc4)nn23)c1 | cell-free assay, competition with immobilised ligand | 5 µM | 17
CN(C)c1nccc(-c2cnn3ncccc23)n1 | binding | 1 µM | 100
C[C@@H]1CN(c2cc(-c3n[nH]c4ccc(OC5(C)CC5)cc34)ncn2)C[C@H](C)O1 | cell-free assay, competition with immobilised ligand | 0.1 µM | 100
F[C@@H]1CCN(c2nccc(-c3cnn4ncccc34)n2)C1 | binding | 1 µM | 93
O=C(c1ccc(Nc2ncc(Cl)c(-c3cc4ccccc4s3)n2)cc1)N1CCC(N2CCCC2)CC1 | binding, competition with immobilised ligand | 1 µM | 0
Cn1nc(C(=O)NCc2ccc(C(=O)O)cc2)cc1-c1ccc2[nH]ccc2c1 | cell-free assay, competition with immobilised ligand | 0.1 µM | 76
CN(C)c1ncc(F)c(-c2cnn3ncccc23)n1 | binding | 1 µM | 100
COc1ccc2c(c1)O[C@@H](c1ccc(OC)c(OC)c1)C[C@H]2NC(=O)C1(c2ccc3c(c2)OC(F)(F)O3)CC1 | cell-free assay, competition with immobilised ligand | 1 µM | 100
COc1ccnn2ncc(-c3ccnc(N(C)C)n3)c12 | binding | 1 µM | 100
O=C(NCC1CCOCC1)c1n[nH]cc1NC(=O)c1c(F)cccc1F | binding, competition with immobilised ligand | 1 µM | 88
C[C@H]1CCN(c2nccc(-c3cnn4ncccc34)n2)C1 | binding | 1 µM | 62
CNC(=O)[C@@H]1CC[C@@H](n2c(-c3ccc4cnccc4c3)nc3ccc(C(=O)NCc4cccc(C(N)=O)c4)cc32)C1 | binding, competition with immobilised ligand | 1 µM | 100
N#Cc1ccc(Nc2ccc3[nH]c(=O)[nH]c3c2)c(Cl)c1 | cell-free assay, competition with immobilised ligand | 1 µM | 100
c1cnn2ncc(-c3ccnc(N4CCC45COC5)n3)c2c1 | binding | 1 µM | 36
